According to PubChem BioAssay AID623961 (The Scripps Research Institute Molecular Screening Center, 2012):
Several values for one entry are separate records, joined by “and”; a condition that tells them apart may be missing. Identical values can stand only once. Activity calls are given as the source filed them.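 How the source made its calls: active means mean cell viability below 80%; inactive means the rest.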

Test system: Huh-7.5 Rluc-replicon viability, CellTiter-Glo ATP, 72 h
Test: Huh-7.5 replicon viability loss – cell-based, luminescence, cytotoxicity control for HCV NS3 helicase inhibitor project, late-stage follow-up (AID 623961)
Settings: at 10 µM; hits give low values
Outline: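 test system = Huh-7.5 human hepatoma cells harboring HCV Renilla luciferase replicon | compound dosing = 10 µM single concentration, 0.5% DMSO | schedule = cell attachment 4-5 h, compound exposure 72 h at 37 °C, 5% CO2 | measured by = ATP luminescence after 30 min lysis at 23 °C | read-out = average percent cell viability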

Compound	viability
Cc1ccc2nc(-c3ccc4nc(-c5ccc(NC(=O)c6cccnc6)cc5)sc4c3)sc2c1S(=O)(=O)O	113% (inactive)
Cc1ccc2nc(-c3ccc4nc(-c5ccc(NC(=O)c6cc(C(F)(F)F)cc(C(F)(F)F)c6)cc5)sc4c3)sc2c1S(=O)(=O)O	122% (inactive)
Cc1ccc2nc(-c3ccc4nc(-c5ccc(NC(=O)c6ccc7ccccc7c6)cc5)sc4c3)sc2c1S(=O)(=O)O	87% (inactive) and 99% (inactive)
Cc1ccc2nc(-c3ccc(NC(=S)Nc4ccccc4Br)cc3)sc2c1	39%
Cc1cc2sc(-c3ccc(N)cc3)nc2cc1S(=O)(=O)O	88% (inactive)
COC(=O)c1ccc(C(=O)Nc2ccc(-c3nc4ccc(-c5nc6ccc(C)c(S(=O)(=O)O)c6s5)cc4s3)cc2)cc1	101% (inactive)
Cc1ccc2nc(-c3ccc(NC(=O)c4ccc(NC(=O)c5ccc(C(F)(F)F)cc5)cc4)cc3)sc2c1S(=O)(=O)O	97% (inactive)
Cc1ccc2nc(-c3ccc4nc(-c5ccc(NC(=O)c6ccc7ncoc7c6)cc5)sc4c3)sc2c1S(=O)(=O)O	114% (inactive)
CCOc1ccc2nc(NC(=O)c3ccc4ncsc4c3)sc2c1	3%
Cc1ccc2nc(-c3ccc4nc(-c5ccc(NC(=O)Nc6ccc(F)cc6)cc5)sc4c3)sc2c1S(=O)(=O)O	93% (inactive)
Cc1ccc2nc(-c3ccc4nc(-c5ccc(NC(=O)c6cccc(C(F)(F)F)c6)cc5)sc4c3)sc2c1S(=O)(=O)O	121% (inactive)
Cc1ccc2nc(-c3ccc4nc(-c5ccc(NC(=O)Nc6ccc(Cl)cc6)cc5)sc4c3)sc2c1S(=O)(=O)O	98% (inactive)
Cc1ccc2nc(-c3ccc(NC(=O)c4ccc(NC(=O)Nc5ccccc5)cc4)cc3)sc2c1S(=O)(=O)O	113% (inactive)
Cc1ccc2nc(-c3ccc4nc(-c5ccc(NC(=O)c6cccc(C(F)(F)F)c6F)cc5)sc4c3)sc2c1S(=O)(=O)O	122% (inactive)
Cc1cc(C(O)(c2ccc(Nc3ccccc3)cc2)c2ccc(Nc3ccc(S(=O)(=O)O)cc3)cc2)ccc1N (stereo not given)	73%
Cc1ccc2nc(-c3ccc4nc(-c5ccc(NC(=O)c6cc(F)cc(C(F)(F)F)c6)cc5)sc4c3)sc2c1S(=O)(=O)O	113% (inactive)
Cc1ccc2nc(-c3ccc4nc(-c5ccc(NC(=S)Nc6ccccc6)cc5)sc4c3)sc2c1S(=O)(=O)O	98% (inactive)
Cc1ccc2nc(-c3ccc4nc(-c5ccc(NC(=O)c6cccc7ccccc67)cc5)sc4c3)sc2c1S(=O)(=O)O	103% (inactive)
Cc1ccc(C(=O)Nc2ccc(-c3nc4ccc(-c5nc6ccc(C)c(S(=O)(=O)O)c6s5)cc4s3)cc2)cc1	87% (inactive)
Cc1ccc2nc(-c3ccc4nc(-c5ccc(NC(=O)c6ccc(CNC(=O)OCC7c8ccccc8-c8ccccc87)cc6)cc5)sc4c3)sc2c1S(=O)(=O)O	102% (inactive)
Cc1ccc2nc(-c3ccc(NC(=O)c4ccc(NC(=O)OCC5c6ccccc6-c6ccccc65)cc4)cc3)sc2c1S(=O)(=O)O	108% (inactive)
COc1ccc(C(=O)Nc2ccc(-c3nc4ccc(-c5nc6ccc(C)c(S(=O)(=O)O)c6s5)cc4s3)cc2)cc1	85% (inactive)
Cc1ccc2nc(-c3ccc4nc(-c5ccc(NC(=O)c6ccc(Cl)c(Cl)c6)cc5)sc4c3)sc2c1S(=O)(=O)O	114% (inactive)
CS(=O)(=O)c1ccc2nc(NC(=O)c3ccc4ncsc4c3)sc2c1	41%
Cc1ccc2nc(-c3ccc4nc(-c5ccc(NC(=O)c6cccc(Cl)c6)cc5)sc4c3)sc2c1S(=O)(=O)O	112% (inactive)
